Test results as given in ChEMBL document CHEMBL5712901, “DOT1L inhibition blocks multiple myeloma cell proliferation by suppressing IRF4-MYC signaling” (2019).
The source made the active and inactive calls. No cut-off for these calls is given here.

Columns and labels:
[1] = test system: RPMI-8226; assay: Induction of apoptosis in human RPMI-8226 cells assessed as necrotic cells at 1 uM for 6 days by annexin-V based propidium iodide staining based flow cytometric analysis (reference value: 3.92%); format: functional; conditions: time 6 day
[2] = test system: KMS-12-PE; assay: Effect on human KMS-12-PE cells assessed as decrease in MYC mRNA level at 1 uM for 6 days by qRT-PCR analysis; format: functional, cell-based; conditions: time 6.0 day
Outline: (§1)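 qRT-PCR of MYC and IRF4 after 1 μM DOT1L inhibitor for 6 days. Normalized to ACTB; mean of 3 replications ± SEM.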

[3] = test system: MM1.S; assay: Induction of cell cycle arrest in human MM1.S cells assessed as increase in accumulation of cells at G1 phase at 1 uM for 6 days; format: functional, cell-based; conditions: time 6.0 day
Outline: (§2)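 Flow cytometric cell cycle analysis of RPMI-8226 and MM.1S cells treated with 1 μM DOT1L inhibitor or DMSO for 6 days. Sub-G1, G0-G1 and S phase populations scored. Summary is from 3 replications, mean ± SEM.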

[4] = test system: MM1.S; assay: Upregulation of IFN in human MM1.S cells assessed as increase in IFIT1 gene at 1 uM for 6 days by qRT-PCR analysis; conditions: time 6.0 day
[5] = test system: RPMI-8226; assay: Upregulation of IFN in human RPMI-8226 cells assessed as increase in ISG15 gene at 1 uM for 6 days by qRT-PCR analysis; conditions: time 6.0 day
[6] = test system: MM1.S; assay: Effect on human MM1.S cells assessed as change in Myc mRNA level at 1 uM for 3 days by ChIP-qPCR analysis; format: functional, cell-based; conditions: time 3.0 day
Outline: (§3)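 ChIP-qPCR for H3K79me2 at IRF4-MYC signaling genes after 1 μM inhibitor or DMSO for 3 days. Signal normalized to input DNA. An intergenic region 28 kb upstream of KLF2 served as negative control. Mean of 3 replications ± SEM.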

[7] = test system: RPMI-8226; assay: Induction of apoptosis in human RPMI-8226 cells assessed as viable cells at 1 uM for 6 days by annexin-V based propidium iodide staining based flow cytometric analysis (reference value: 79.67%); format: functional; conditions: RPMI-8226, 144 h, time 6 day, read-out: Activity
[8] = test system: MM1.S; assay: Upregulation of IFN in human MM1.S cells assessed as increase in ISG15 gene at 1 uM for 6 days by qRT-PCR analysis; conditions: time 6.0 day
[9] = test system: RPMI-8226; assay: Induction of apoptosis in human RPMI-8226 cells assessed as late apoptotic cells at 1 uM for 3 days by annexin-V based propidium iodide staining based flow cytometric analysis (reference value: 2.43%); format: functional; conditions: time 3 day
[10] = test system: KMS-12-PE; assay: Effect on human KMS-12-PE cells assessed as change in IRF4 mRNA level by qRT-PCR analysis; format: functional, cell-based
Outline: (§4)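 Basal MYC and IRF4 mRNA in untreated cells measured by qRT-PCR. Normalized to ACTB; mean of 3 replications ± SEM.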

[11] = test system: U-266; assay: Antiproliferative activity against human U-266 cells assessed as reduction in cell viability measured at 1 uM for 18 days; format: functional, cell-based; conditions: time 18.0 day
[12] = test system: RPMI-8226; assay: Upregulation of IFN in human RPMI-8226 cells assessed as increase in IFI44 gene at 1 uM for 6 days by qRT-PCR analysis; conditions: time 6.0 day
[13] = test system: RPMI-8226; assay: Induction of apoptosis in human RPMI-8226 cells assessed as viable cells at 1 uM for 6 days by annexin-V based propidium iodide staining based flow cytometric analysis (reference value: 79.0%); format: functional; conditions: RPMI-8226, 144 h, time 6 day, read-out: Activity
[14] = test system: RPMI-8226; assay: Upregulation of IFN in human RPMI-8226 cells assessed as increase in IFIT1 gene at 1 uM for 6 days by qRT-PCR analysis; conditions: time 6.0 day
[15] = test system: RPMI-8226; assay: Induction of apoptosis in human RPMI-8226 cells assessed as late apoptotic cells at 1 uM for 6 days by annexin-V based propidium iodide staining based flow cytometric analysis (reference value: 10.5%); format: functional; conditions: time 6 day
[16] = test system: RPMI-8226; assay: Induction of apoptosis in human RPMI-8226 cells assessed as necrotic cells at 1 uM for 3 days by annexin-V based propidium iodide staining based flow cytometric analysis (reference value: 3.40%); format: functional; conditions: time 3 day
[17] = test system: KMS-12-BM; assay: Effect on human KMS-12-BM cells assessed as change in MYC mRNA level by qRT-PCR analysis; format: functional, cell-based; outline: as §4
[18] = test system: RPMI-8226; assay: Induction of cell cycle arrest in human RPMI-8226 cells assessed as increase in accumulation of cells at G0 phase at 1 uM for 6 days; format: functional, cell-based; conditions: time 6.0 day; outline: as §2
[19] = test system: RPMI-8226; assay: Effect on human RPMI-8226 cells assessed as change in Myc mRNA level at 1 uM for 3 days by ChIP-qPCR analysis; format: functional, cell-based; conditions: time 3.0 day; outline: as §3
[20] = test system: KMS-12-BM; assay: Effect on human KMS-12-BM cells assessed as decrease in IRF4 mRNA level at 1 uM for 6 days by qRT-PCR analysis; format: functional, cell-based; conditions: time 6.0 day; outline: as §1
[21] = test system: U-266; assay: Antiproliferative activity against human U-266 cells treated 3 days at 1 uM; format: functional, cell-based; conditions: time 3.0 day
Outline: (§5)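 Cell lines in 6-well plates, 2 × 10^4 to 8 × 10^5 cells/well, exposed to DOT1L inhibitor at 0.25-1 μM or DMSO, with medium and drug refreshed every 3 days. Viability read with Cell Counting Kit-8 on a microplate reader. Values normalized to untreated cells; mean of 3 replications ± SEM.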

[22] = test system: RPMI-8226; assay: Effect on human RPMI-8226 cells assessed as change in PRDM1 mRNA level at 1 uM for 3 days by ChIP-qPCR analysis; format: functional, cell-based; conditions: time 3.0 day; outline: as §3
[23] = test system: MM1.S; assay: Induction of apoptosis in human MM1.S cells assessed as early apoptotic cells at 1 uM for 6 days by annexin-V based propidium iodide staining based flow cytometric analysis (reference value: 14.6%); format: functional; conditions: time 6 day
[24] = test system: MM1.S; assay: Induction of apoptosis in human MM1.S cells assessed as viable cells at 1 uM for 6 days by annexin-V based propidium iodide staining based flow cytometric analysis (reference value: 80.4%); format: functional; conditions: 144 h, time 6 day, read-out: Activity
[25] = test system: KMS-12-PE; assay: Effect on human KMS-12-PE cells assessed as change in MYC mRNA level by qRT-PCR analysis; format: functional, cell-based; outline: as §4
[26] = test system: RPMI-8226; assay: Induction of apoptosis in human RPMI-8226 cells assessed as necrotic cells at 1 uM for 6 days by annexin-V based propidium iodide staining based flow cytometric analysis (reference value: 3.61%); format: functional; conditions: time 6 day
[27] = test system: MM1.S; assay: Induction of apoptosis in human MM1.S cells assessed as viable cells at 1 uM for 3 days by annexin-V based propidium iodide staining based flow cytometric analysis (reference value: 94.3%); format: functional; conditions: 72 h, time 3 day, read-out: Activity
[28] = test system: KMS-11; assay: Antiproliferative activity against human KMS-11 cells treated 3 days at 1 uM; format: functional, cell-based; conditions: time 3.0 day; outline: as §5
[29] = test system: KMS-12-BM; assay: Effect on human KMS-12-BM cells assessed as decrease in MYC mRNA level at 1 uM for 6 days by qRT-PCR analysis; format: functional, cell-based; conditions: time 6.0 day; outline: as §1
[30] = test system: MM1.S; assay: Antiproliferative activity against human MM1.S cells treated 3 days at 1 uM; format: functional, cell-based; conditions: time 3.0 day; outline: as §5
[31] = test system: MM1.S; assay: Induction of apoptosis in human MM1.S cells assessed as late apoptotic cells at 1 uM for 6 days by annexin-V based propidium iodide staining based flow cytometric analysis (reference value: 4.85%); format: functional; conditions: time 6 day

Compound | Activity [1] [%] | Activity [2] | Activity [3] | Activity [4] | Activity [5] | Activity [6] | viability at 1 µM [7] [%] | Activity [8] | Activity [9] [%] | Activity [10] | Activity [11] | Activity [12] | viability at 1 µM [13] [%] | Activity [14] | Activity [15] [%] | Activity [16] [%] | Activity [17] | Activity [18] | Activity [19] | Activity [20] | also measured
CC(C)N(C[C@H]1O[C@@H](n2cnc3c(N)ncnc32)[C@H](O)[C@@H]1O)[C@H]1C[C@@H](CCc2nc3cc(C(C)(C)C)ccc3[nH]2)C1 [PINOMETOSTAT] | 3.98 | Active | Active | Active | Active | Active | 50.2 | Active | 9.83 | Active | Active | Active | 63.5 | Active | 18.3 | 6.18 | Active | Active | Active | Active | Activity [21]: inactive; Activity [22]: Active; Activity [23]: 21.1%; viability at 1 µM [24]: 67.5%; Activity [25]: Active; Activity [26]: 9.09%; viability at 1 µM [27]: 96.7%; Activity [28]: Active; Activity [29]: Active; Activity [30]: Active; Activity [31]: 11.4%
CC(C)N(CCCNC(=O)Nc1ccc(C(C)(C)C)cc1)C[C@H]1O[C@@H](n2cc(Br)c3c(N)ncnc32)[C@H](O)[C@@H]1O | 4.83 | Active | Active | Active | Active | Active | 66.9 | Active | 8.85 | Active | Active | Active | 60.9 | Active | 12.9 | 6.32 | Active | Active | Active | Active | Activity [21]: inactive; Activity [22]: Active; Activity [23]: 20.2%; viability at 1 µM [24]: 67.9%; Activity [25]: Active; Activity [26]: 8.1%; viability at 1 µM [27]: 92.3%; Activity [28]: Active; Activity [29]: Active; Activity [30]: Active; Activity [31]: 11.7%
